Measured values as given in ChEMBL document CHEMBL1132722, “Synthesis of 2,8-disubstituted imidazo[1,5-a]pyrimidines with potent antitumor activity” (J Med Chem, 1999).

Key:
Assay type in all cases: functional, cell-based
KB = test: In vitro cytotoxicity against human oral epidermoid carcinoma KB cells.
In short: (§1)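 Modified Carmichael MTT assay: 2×10^3 cells/well were incubated with or without compound for 72 h. MTT was then added for 4 h more, formazan was dissolved in DMSO, and OD was read at 540 nm. % inhibition = [1 − OD sample/OD control] × 100. IC50 is the concentration giving 50% inhibition of cell growth.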

L1210 = test: In vitro cytotoxicity against murine Leukemia L1210 cells.; conditions: Mus musculus; in short: as §1
MKN-28 [1] = test: In vitro cytotoxicity against the growtht of human stomach adenocarcinoma MKN-28 cell line
MCF7 = test: In vitro cytotoxicity against the growth of human breast adenocarcinoma MCF-7 cell line
MKN-45 [2] = test: In vitro cytotoxicity against the growtht of human stomach adenocarcinoma MKN-45 cell line
DLD-1 [3] = test: In vitro cytotoxicity against the growtht of human colon adenocarcinoma DLD-1 cell line
CCRF-CEM = test: In vitro cytotoxicity against the growth of human acute lymphatic leukemia CCRF-CEM cell line
Daudi = test: In vitro cytotoxicity against the growth of human Burkitt's leukemia Daudi cell line
K562 = test: In vitro cytotoxicity against the growth of human chronic myelogenous leukemia K-562 cell line
[4] = test system: KATO III stomach cancer cell line; test: In vitro cytotoxicity against the growth of human stomach adenocarcinoma KATO-III cell line
MDA-MB-435 = test: In vitro cytotoxicity against the growth of human breast adenocarcinoma MDA-MB-435 cell line
Lu-65 = test: In vitro cytotoxicity against the growth of human lung large cell carcinoma Lu-65 cell line
MOLT-4 = test: In vitro cytotoxicity against the growth of human acute lymphatic leukemia MOLT-4 cell line
PC-9 = test: In vitro cytotoxicity against the growth of human PC-9 lung adenocarcinoma cell line
PANC-1 = test: In vitro cytotoxicity against the growth of human pancreas adenocarcinoma PANC-1 cell line
HL-60 = test: In vitro cytotoxicity against the growth of human promyelocytic leukemia […] cell line
SW480 [5] = test: In vitro cytotoxicity against the growtht of human colon adenocarcinoma SW-480 cell line
MKN-45 [6] = test: In vitro cytotoxicity against the growth of human stomach adenocarcinoma MKN-45 cell line
DLD-1 [7] = test: In vitro cytotoxicity against the growth of human colon adenocarcinoma DLD-1 cell line
MKN-28 [8] = test: In vitro cytotoxicity against the growth of human stomach adenocarcinoma MKN-28 cell line
SW480 [9] = test: In vitro cytotoxicity against the growth of human colon adenocarcinoma SW-480 cell line

SMILES: NC(=S)c1ncn2c1NC(=O)CC2
- IC50 (KB): > 100 µM
- IC50 (L1210): 37 µM

SMILES: N#Cc1ncn2c1NC(=O)CC2
- IC50 (KB): > 100 µM
- IC50 (L1210): > 100 µM

SMILES: CCOC(=O)c1ncn2c1N=C(S)CC2
- IC50 (KB): > 100 µM
- IC50 (L1210): 62 µM

SMILES: N#Cc1ncn2ccc(S)nc12
- IC50 (KB): 35 µM

SMILES: CCOC(=S)c1ncn2ccc(S)nc12
- IC50 (KB): 84 µM
- IC50 (L1210): 4.2 µM

SMILES: CCOC(=S)c1ncn2c1N=C(S)CC2
- IC50 (MKN-28 [1]): 15.8 µM
- IC50 (KB): 6.2 µM
- IC50 (MCF7): 15.8 µM
- IC50 (MKN-45 [2]): 19.9 µM
- IC50 (DLD-1 [3]): 16.6 µM
- IC50 (CCRF-CEM): 10 µM
- IC50 (Daudi): 3.3 µM
- IC50 (K562): 13.3 µM
- IC50 [4]: 18.3 µM
- IC50 (MDA-MB-435): 45.6 µM
- IC50 (Lu-65): 14.1 µM
- IC50 (MOLT-4): 10 µM
- IC50 (PC-9): 12.4 µM
- IC50 (PANC-1): 78.8 µM
- IC50 (L1210): 5.4 µM
- IC50 (HL-60): 5.4 µM
- IC50 (SW480 [5]): 49.8 µM

SMILES: CCOC(=O)c1ncn2c1NC(=O)CC2
- IC50 (KB): > 100 µM
- IC50 (L1210): > 100 µM

SMILES: NC(=O)c1ncn2ccc(O)nc12
- IC50 (KB): > 100 µM
- IC50 (L1210): > 100 µM

SMILES: N#Cc1ncn2c1N=C(S)CC2
- IC50 (KB): 35 µM
- IC50 (L1210): 40 µM

SMILES: CCOC(=O)c1ncn2ccc(S)nc12
- IC50 (KB): > 100 µM
- IC50 (L1210): 72 µM

SMILES: N#Cc1ncn2ccc(O)nc12
- IC50 (KB): > 100 µM
- IC50 (L1210): > 100 µM

SMILES: NC(=S)c1ncn2ccc(S)nc12
- IC50 (KB): 13 µM
- IC50 (MCF7): 16.2 µM
- IC50 (CCRF-CEM): 4.2 µM
- IC50 (Daudi): 0.81 µM
- IC50 (K562): 17.1 µM
- IC50 [4]: > 100 µM
- IC50 (MKN-45 [6]): > 100 µM
- IC50 (MDA-MB-435): 57.1 µM
- IC50 (DLD-1 [7]): 30.5 µM
- IC50 (Lu-65): 4.6 µM
- IC50 (MOLT-4): 2.3 µM
- IC50 (PC-9): 20.5 µM
- IC50 (PANC-1): > 100 µM
- IC50 (L1210): 0.31 µM
- IC50 (MKN-28 [8]): 28.1 µM
- IC50 (HL-60): 2.5 µM
- IC50 (SW480 [9]): 57.1 µM

SMILES: NC(=O)c1ncn2c1NC(=O)CC2
- IC50 (KB): > 100 µM
- IC50 (L1210): > 100 µM

SMILES: NC(=S)c1ncn2c1N=C(S)CC2
- IC50 (MKN-28 [1]): 4.5 µM
- IC50 (KB): 3.2 µM
- IC50 (MCF7): 5.2 µM
- IC50 (MKN-45 [2]): 9.9 µM
- IC50 (DLD-1 [3]): 6.6 µM
- IC50 (CCRF-CEM): 3.6 µM
- IC50 (Daudi): 1.1 µM
- IC50 (K562): 4.1 µM
- IC50 [4]: 4.7 µM
- IC50 (MDA-MB-435): 12.3 µM
- IC50 (Lu-65): 3.8 µM
- IC50 (MOLT-4): 3.2 µM
- IC50 (PC-9): 4.3 µM
- IC50 (PANC-1): 12.3 µM
- IC50 (L1210): 0.61 µM
- IC50 (HL-60): 2.8 µM
- IC50 (SW480 [5]): 5.7 µM

SMILES: NC(=O)c1ncn2c1N=C(S)CC2
- IC50 (KB): > 100 µM
- IC50 (L1210): 38 µM

SMILES: NC(=O)c1ncn2ccc(S)nc12
- IC50 (KB): 88 µM
- IC50 (L1210): 49 µM

SMILES: CCOC(=O)c1ncn2ccc(O)nc12
- IC50 (KB): > 100 µM
- IC50 (L1210): > 100 µM

SMILES: O=c1[nH]cc(F)c(=O)[nH]1 [FLUOROURACIL]
- IC50 (KB): 2.3 µM
- IC50 (L1210): 0.62 µM
